The source of these data is ChEMBL document CHEMBL5154854, “Identification of a Vitamin-D Receptor Antagonist, MeTC7, which Inhibits the Growth of Xenograft and Transgenic Tumors In Vivo” (J Med Chem, 2022).

Active and inactive are the calls of the source. The calls are words filed in the database; no cut-off is given here.

For data set [1], the system named is BE(2)-C. The experiment in a line: Cytotoxicity against human BE2C cells assessed as reduction in cell viability incubated for 48 hrs by MTS assay. The note with it: dose 0.1-10 µM, DDE = dose-dependent effect. The data set is classed as functional, cell-based. In a few lines:
(§1)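 Neuroblastoma lines seeded 5,000 cells/well, attached overnight, treated 48 h in complete medium (DMSO ≤0.2%); MTS reagent 1:10 in fresh RPMI 2–4 h, absorbance 490 nm.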
In general terms: Tetrazolium dyes change colour on reduction, which living cells bring about.

In a further data set the test system is Kelly. The experiment in a line: Cytotoxicity against human Kelly cells assessed as reduction in cell viability incubated for 48 hrs by MTS assay. Format: functional, cell-based. Particulars: dose 0.1-10 µM, DDE = dose-dependent effect. The essentials: as §1
For data set [2], the system named is SH-SY5Y. The data set can be described thus: Cytotoxicity against human SH-SY5Y cells assessed as reduction in cell viability incubated for 48 hrs by MTS assay. Format: functional, cell-based. Particulars: dose 0.1-10 µM, DDE = dose-dependent effect. The essentials: as §1
Data set [3] can be described thus: Downregulation of VDR expression in human BE2C cells at 1 uM incubated for 24 hrs by western blot analysis relative to control. The data set is classed as functional, BE(2)-C. The essentials:
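BE(2)-C neuroblastoma cells were treated for 24 h and immunoblotted for VDR, with β-actin or α-tubulin as loading control. Band intensities are reported as normalized densitometry.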
Background: Immunoblotting shows a protein as a band on a membrane.

Data set [4] has as its target T1, Vitamin D3 receptor (Homo sapiens) (UniProt P11473).
T1 sequence (whole entry): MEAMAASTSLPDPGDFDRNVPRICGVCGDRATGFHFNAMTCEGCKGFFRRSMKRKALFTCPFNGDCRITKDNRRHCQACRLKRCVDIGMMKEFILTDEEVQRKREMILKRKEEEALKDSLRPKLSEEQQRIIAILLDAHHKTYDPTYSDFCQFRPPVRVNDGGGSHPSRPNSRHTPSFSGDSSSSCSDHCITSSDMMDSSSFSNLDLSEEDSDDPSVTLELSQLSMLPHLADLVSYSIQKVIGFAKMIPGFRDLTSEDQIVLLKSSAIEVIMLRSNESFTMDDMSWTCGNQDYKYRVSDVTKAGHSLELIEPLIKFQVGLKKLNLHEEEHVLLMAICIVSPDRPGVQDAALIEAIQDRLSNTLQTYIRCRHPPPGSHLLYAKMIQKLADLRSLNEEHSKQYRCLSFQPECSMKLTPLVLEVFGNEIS
The experiment in a line: Antagonist activity at VDR in human BE2C cells assessed as reduction in MYCN expression at 1 uM incubated for 24 hrs by western blot analysis relative to control. The data set is classed as cell-based. The note with it: filed as antagonist. The essentials: (§2)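 BE(2)-C cells given 1 μM for 24 h; immunoblot with β-actin or α-tubulin loading control; normalized densitometry.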

Data set [5] has as its target T1, Vitamin D3 receptor (Homo sapiens). The data set can be described thus: Antagonist activity at VDR in human BE2C cells assessed as reduction in cyclin-D expression at 1 uM incubated for 24 hrs by western blot analysis relative to control. The data set is classed as cell-based. The note with it: filed as antagonist. In a few lines: as §2
The test system of data set [6] is SH-SY5Y. The experiment in a line: Anti-tumor activity against human SH-SY5Y cells xenografted in NSG mouse assessed as reduction in tumor volume at 10 mg/kg, ip measured for 5 to 10 days. The data set is classed as functional, organism-based. The note with it: time 5-10 day. The essentials: (§3)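 NSG mice, 6–8 weeks, injected subcutaneously in right flank with ES2 (250,000) or SH-SY5Y/BE(2)C (1 million) cells in cold matrigel/serum-free RPMI 1:1. Once palpable, 10 mg/kg IP M–F vs vehicle; volume (length × width2)[…]; BE(2)C and ES2 monitored alternate days; endpoint 2000 mm3; % change in volume, t-test.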
In general terms: In xenograft studies the graft and the host belong to different species.

The subject of data set [7] is BE(2)-C. The data set can be described thus: Anti-tumor activity against human BE2C cells xenografted in NSG mouse assessed as reduction in tumor volume at 10 mg/kg, ip measured for 5 to 8 days. Format: functional, organism-based. Particulars: time 5-8 day. The essentials: as §3
Data set [8] has as its system Tumor cell line. The data set can be described thus: Cytotoxicity against tumor cells in TH-MYCN +/+ transgenic neuroblastoma 129x1/SvJ.Tg (TH-MYCN)41Waw/Nci mouse model assessed as reduction in cell viability at 0.1 to 10 uM measured after 3 days by MTS assay. The data set is classed as functional, cell-based. The note with it: dose 0.1-10 µM, time 3.0 day. In a few lines: (§4)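 Tumor cells mechanically dissociated from tumors of three homozygous TH-MYCN mice, grown as spheres in RPMI1640 with 20% FBS, 2-mercaptoethanol, pyruvate and NEAA; treated 3 days; viability by MTS; spheres imaged by light microscopy.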

For data set [9], the system named is Tumor cell line. The data set can be described thus: Cytotoxicity against tumor cells in TH-MYCN +/+ transgenic neuroblastoma 129x1/SvJ.Tg (TH-MYCN)41Waw/Nci mouse model assessed as reduction in viability of tumor spheres measured after 3 days by light microscopy. The data set is classed as functional, cell-based. The note with it: dose 1-4 µM, time 3.0 day, DDE = dose-dependent effect. The essentials:
as §4

In data set [10] the test system is Mus musculus. The data set can be described thus: Anti-tumor activity against TH-MYCN +/+ transgenic neuroblastoma 129x1/SvJ.Tg (TH-MYCN)41Waw/Nci mouse model assessed as reduction in tumor growth at 10 mg/kg, ip measured upto 7 days by ultrasound imaging analysis. The data set is classed as functional, organism-based. The note with it: time <= 7.0 day. In a few lines:
(§5)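 Homozygous TH-MYCN+/+ mice (129×1/SvJ background, genotyped) with spontaneous neuroblastoma dosed IP, vehicle n = 7, 10 mg/kg n = 8, six treatments; a 100 mg/kg group got three. Tumor burden by abdominal ultrasound under 1–3% isoflurane; tumors excised and weighed at end; groups compared by t-test.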

Data set [11] relates to Mus musculus. The experiment in a line: Anti-tumor activity against tumor cells in TH-MYCN +/+ neuroblastoma 129x1/SvJ.Tg (TH-MYCN)41Waw/Nci mouse model assessed as reduction in tumor volume administered intraperitoneally measured on day 7 by ultrasound imaging analysis. The note with it: route ip, time 7.0 day, DDE = dose-dependent effect. The data set is classed as functional, organism-based. In a few lines:
as §5

The test system of data set [12] is Mus musculus. The data set can be described thus: Anti-tumor activity against tumor cells in TH-MYCN +/+ neuroblastoma 129x1/SvJ.Tg (TH-MYCN)41Waw/Nci mouse model assessed as reduction in tumor weight at 10 mg/kg, ip measured on day 7 by ultrasound imaging analysis. The data set is classed as functional, organism-based. Particulars: time 7.0 day. The essentials: as §5

The nature of data set [13]: Toxicity in TH-MYCN +/+ transgenic neuroblastoma 129x1/SvJ.Tg (TH-MYCN)41Waw/Nci mouse model assessed as effect on CD45+ cells population at 10 mg/kg, ip qd by flow cytometry. The data set is classed as organism-based. The note with it: in vivo. The essentials:
(§6)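 Immune cells isolated from TH-MYCN tumor-bearing mice treated with vehicle or compound; CD45+, CD4+, CD8+, macrophage, patrolling monocyte/DC and CD11b+ populations quantified by flow cytometry with characterized markers.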

The nature of data set [14]: Toxicity in TH-MYCN +/+ transgenic neuroblastoma 129x1/SvJ.Tg (TH-MYCN)41Waw/Nci mouse model assessed as effect on CD4+ cells population at 10 mg/kg, ip qd by flow cytometry. The data set is classed as organism-based. The note with it: in vivo. The essentials: as §6
Data set [15] in a line: Toxicity in TH-MYCN +/+ transgenic neuroblastoma 129x1/SvJ.Tg (TH-MYCN)41Waw/Nci mouse model assessed as effect on CD8+ cells population at 10 mg/kg, ip qd by flow cytometry. Format: organism-based. Particulars: in vivo. In a few lines:
as §6

The nature of data set [16]: Toxicity in TH-MYCN +/+ transgenic neuroblastoma 129x1/SvJ.Tg (TH-MYCN)41Waw/Nci mouse model assessed as effect on macrophage population at 10 mg/kg, ip qd by flow cytometry. Format: organism-based. Particulars: in vivo. In a few lines: as §6
A short description of data set [17]: Toxicity in TH-MYCN +/+ transgenic neuroblastoma 129x1/SvJ.Tg (TH-MYCN)41Waw/Nci mouse model assessed as effect on patrolling monocytes/DC+ cells population at 10 mg/kg, ip qd by flow cytometry. Format: organism-based. The note with it: in vivo. The essentials: as §6
Data set [18] can be described thus: Toxicity in TH-MYCN +/+ transgenic neuroblastoma 129x1/SvJ.Tg (TH-MYCN)41Waw/Nci mouse model assessed as effect on CD11b+ cells population at 10 mg/kg, ip qd by flow cytometry. Particulars: in vivo. Format: organism-based. The essentials: as §6
Data set [19] can be described thus: Anti-tumor activity against human SK-OV-3 cells xenografted in nude mouse assessed as animal survival at 10 mg/kg, ip measured upto 36 days. The note with it: SK-OV-3, 864 h.
A further data set has as its system SK-OV-3. The data set can be described thus: Anti-tumor activity against human SK-OV-3 cells xenografted in nude mouse assessed as reduction in tumor growth at 10 mg/kg, ip measured for 1 to 39 days. The note with it: time 1-39 day.

As to `CC(C)CCC[C@@H](C)[C@H]1CC[C@@H]2[C@]1(C)CCC1[C@]23C=C[C@]2(C[C@@H](OC(=O)CBr)CC[C@]12C)n1c(=O)n(C)c(=O)n13` (stereo partly specified), the Activity entry is “Dde” in the data set with BE(2)-C [1]; “Dde” in the data set on Kelly; “Dde” in the data set on SH-SY5Y [2]; “Dde” in the data set on Tumor cell line [9]; “Dde” in the data set with Mus musculus [11]; “Non-Toxic” in [13]. Also, the Activity result in data set [14], in data set [15], in data set [16], in [17] and in data set [18] was “Non-Toxic” each time. For the same molecule, the “fold change (FC)” value in data set [3] was found to be 0.83; in data set [4], 0.68; in data set [5], 0.8. Further, the outcome in the data set with SH-SY5Y [6], in the data set on BE(2)-C [7], with Tumor cell line [8], in the data set with Mus musculus [10], with Mus musculus [12] and with SK-OV-3 was Active. In data set [19], the survival at 10 mg/kg is 100%.
